In brackets after ≈: the same amount, converted by molar mass. Activity calls are given as the source filed them. No cut-off for these calls is given here.
What was measured:
[1] = molecular target: Motilin receptor (Homo sapiens) (UniProt O43193); assay: Agonist activity at human motilin receptor (412 residues) assessed as myo-[2-3H]inositol phosphate accumulation measured after 75 mins by scintillation proximity assay; type: functional
[2] = molecular target: Growth hormone secretagogue receptor type 1 (Homo sapiens) (UniProt Q92847); assay: Agonist activity at human ghrelin receptor ([…]) assessed as myo-[2-3H]inositol phosphate accumulation in presence of 10 uM Zn2+ measured after 75 mins by scintillation proximity assay; type: functional
Growth hormone secretagogue receptor type 1 (Homo sapiens), sequence (Q92847 whole entry): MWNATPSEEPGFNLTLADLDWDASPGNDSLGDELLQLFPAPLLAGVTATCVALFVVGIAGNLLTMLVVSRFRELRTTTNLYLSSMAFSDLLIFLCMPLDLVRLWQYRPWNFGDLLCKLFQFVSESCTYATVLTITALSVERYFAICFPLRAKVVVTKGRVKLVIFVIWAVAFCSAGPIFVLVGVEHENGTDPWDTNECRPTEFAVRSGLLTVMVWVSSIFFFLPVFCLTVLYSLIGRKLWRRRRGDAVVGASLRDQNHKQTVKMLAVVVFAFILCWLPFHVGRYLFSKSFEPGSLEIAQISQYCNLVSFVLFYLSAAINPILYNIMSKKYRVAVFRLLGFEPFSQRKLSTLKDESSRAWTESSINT

[3] = molecular target: T1, G-protein coupled receptor 39 (Mus musculus, UniProt Q5U431); assay: Agonist activity at mouse GPR39 expressed in HEK293 cells co-expressing Galphaq assessed as myo-[2-3H]inositol phosphate accumulation in presence of 10 uM Zn2+ measured after 75 mins by scintillation proximity assay; type: functional, cell-based
T1 sequence (Q5U431 whole entry): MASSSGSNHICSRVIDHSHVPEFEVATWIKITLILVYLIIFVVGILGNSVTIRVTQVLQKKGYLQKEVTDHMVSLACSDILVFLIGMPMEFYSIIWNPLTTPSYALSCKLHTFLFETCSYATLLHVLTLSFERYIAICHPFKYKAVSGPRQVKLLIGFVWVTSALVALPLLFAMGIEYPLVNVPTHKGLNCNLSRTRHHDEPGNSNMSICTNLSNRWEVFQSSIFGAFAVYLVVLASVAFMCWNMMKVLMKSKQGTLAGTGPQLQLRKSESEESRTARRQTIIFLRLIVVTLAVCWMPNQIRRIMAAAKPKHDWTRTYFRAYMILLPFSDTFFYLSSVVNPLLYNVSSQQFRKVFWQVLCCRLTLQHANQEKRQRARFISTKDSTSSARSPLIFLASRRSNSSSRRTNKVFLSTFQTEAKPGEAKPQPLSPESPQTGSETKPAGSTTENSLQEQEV

[4] = molecular target: T2, G-protein coupled receptor 39 (Mus musculus) (UniProt Q5U431); assay: Agonist activity at GPR39 in primary gastric mucosal cells isolated from C57BL/6 mouse assessed as myo-[2-3H]inositol phosphate accumulation in presence of 10 uM Zn2+ measured after 75 mins by scintillation proximity assay; type: functional
T2 sequence (whole entry): T1 sequence (Q5U431 whole entry)
How it was run: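 Primary murine gastric mucosal cell cultures stimulated with ligand plus 10 μM Zn2+; inositol phosphate turnover read out as for the transfected-cell IP accumulation assay.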

[5] = molecular target: T3, C-C chemokine receptor type 1 (Homo sapiens) (UniProt P32246); assay: Agonist activity at full length human CCR1 assessed as myo-[2-3H]inositol phosphate accumulation measured after 75 mins by scintillation proximity assay; type: functional
T3 sequence (whole entry): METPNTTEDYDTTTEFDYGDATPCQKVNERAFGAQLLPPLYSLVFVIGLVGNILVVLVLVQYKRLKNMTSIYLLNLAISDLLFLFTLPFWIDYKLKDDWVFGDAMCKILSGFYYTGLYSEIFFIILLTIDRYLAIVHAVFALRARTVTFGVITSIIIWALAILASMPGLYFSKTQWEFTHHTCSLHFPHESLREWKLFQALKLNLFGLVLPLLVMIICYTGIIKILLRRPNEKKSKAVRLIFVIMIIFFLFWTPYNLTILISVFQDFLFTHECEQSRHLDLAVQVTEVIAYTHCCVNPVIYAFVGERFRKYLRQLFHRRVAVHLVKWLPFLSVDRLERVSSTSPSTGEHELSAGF

[6] = molecular target: Neuromedin-U receptor 2 (Homo sapiens) (UniProt Q9GZQ4); assay: Agonist activity at human NMU2 receptor assessed as myo-[2-3H]inositol phosphate accumulation measured after 75 mins by scintillation proximity assay; type: functional
Neuromedin-U receptor 2 (Homo sapiens), sequence (Q9GZQ4 whole entry): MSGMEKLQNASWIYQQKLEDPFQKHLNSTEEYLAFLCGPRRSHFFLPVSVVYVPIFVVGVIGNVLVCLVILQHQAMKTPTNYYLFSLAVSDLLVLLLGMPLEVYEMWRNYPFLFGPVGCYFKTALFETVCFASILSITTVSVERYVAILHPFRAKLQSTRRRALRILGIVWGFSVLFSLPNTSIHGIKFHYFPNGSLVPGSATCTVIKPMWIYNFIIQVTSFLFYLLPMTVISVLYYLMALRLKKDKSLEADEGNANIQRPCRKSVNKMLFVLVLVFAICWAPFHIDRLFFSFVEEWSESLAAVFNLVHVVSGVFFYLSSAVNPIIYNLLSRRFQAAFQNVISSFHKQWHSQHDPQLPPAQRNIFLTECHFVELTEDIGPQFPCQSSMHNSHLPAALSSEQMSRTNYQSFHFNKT

[7] = tested on: Primary gastric mucosal cell; assay: Induction of CGRP-induced somatostatin release in primary gastric mucosal cells isolated from GPR39 deficient C57BL/6 mouse at 1 uM in presence of 10 uM of Zn2+ measured after 4 hrs by radioimmunoassay; type: functional, cell-based
How it was run: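 Primary gastric mucosal cells from GPR39-KO mice, day after preparation, exposed to ligands (1 μM, 10 μM Zn2+) in triplicate for 4 h; supernatant somatostatin measured by in-house RIA and expressed as percent of medium-alone secretion; 10 nM CGRP used as a comparator stimulus; n=2.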

[8] = tested on: Pancreatic islet; assay: Induction of glucose-stimulated insulin release in mouse pancreatic islets at 1 uM pretreated for 24 hrs followed by glucose addition measured after 30 mins; type: functional, cell-based
How it was run: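 Islets isolated from GPR39-deficient mice and wild-type littermates on five independent days, 2 to 3 mice per day; insulin secretion measured with vehicle or 1 μM compound.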

[9] = molecular target: T4, G-protein coupled receptor 39 (Homo sapiens, UniProt O43194); assay: Agonist activity at human GPR39 expressed in HEK293 cells co-expressing Galphaq assessed as myo-[2-3H]inositol phosphate accumulation in presence of 10 uM Zn2+ measured after 75 mins by scintillation proximity assay; type: functional, cell-based
T4 sequence (O43194 whole entry): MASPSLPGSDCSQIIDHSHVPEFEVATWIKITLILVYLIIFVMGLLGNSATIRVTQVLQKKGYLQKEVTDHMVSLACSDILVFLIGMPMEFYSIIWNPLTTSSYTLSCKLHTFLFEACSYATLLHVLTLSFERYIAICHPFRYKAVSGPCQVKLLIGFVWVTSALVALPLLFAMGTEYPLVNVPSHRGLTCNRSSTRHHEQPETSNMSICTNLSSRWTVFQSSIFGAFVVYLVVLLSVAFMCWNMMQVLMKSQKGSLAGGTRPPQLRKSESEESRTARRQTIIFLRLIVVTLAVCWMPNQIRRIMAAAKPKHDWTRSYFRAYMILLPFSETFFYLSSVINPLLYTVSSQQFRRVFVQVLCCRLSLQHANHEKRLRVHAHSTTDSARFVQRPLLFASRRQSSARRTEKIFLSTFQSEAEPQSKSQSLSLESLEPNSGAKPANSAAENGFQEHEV

[10] = molecular target: T4, G-protein coupled receptor 39; assay: Agonist activity at human GPR39 expressed in HEK293 cells co-expressing Galphaq assessed as myo-[2-3H]inositol phosphate accumulation measured after 75 mins by scintillation proximity assay; type: functional, cell-based
[11] = molecular target: T5, G-protein coupled receptor 39 (Homo sapiens) (UniProt O43194); assay: (§1) Agonist activity at GPR39 (unknown origin) expressed in COS7 cells co-expressing Galphas assessed as increase in intracellular cAMP level in presence of 3 uM Zn2+ measured after 30 mins by chemiluminescence assay; type: functional, cell-based
T5 sequence (whole entry): T4 sequence (O43194 whole entry)

[12] = molecular target: T4, G-protein coupled receptor 39; assay: as §1; type: functional, cell-based
[13] = Increase in CGRP-induced somatostatin release in primary gastric mucosal cells isolated from GPR39 deficient C57BL/6 mouse at 1 uM in presence of 10 uM of Zn2+ measured after 4 hrs by radioimmunoassay relative to control; type: functional, Primary gastric mucosal cell; conditions: in the assay text read “C57BL/6 mouse” for “GPR39 deficient C57BL/6 mouse”
[14] = Apparent permeability from apical to basolateral side in human Caco2 cells by LC-MS/MS analysis; type: ADME, cell-based; conditions: Caco-2
[15] = Aqueous solubility of the compound in phosphate buffered saline at pH 7.0 at 10 mM by turbidimetric method
[16] = molecular target: T3, C-C chemokine receptor type 1 (Homo sapiens); assay: Agonist activity at full length human CCR1 assessed as myo-[2-3H]inositol phosphate accumulation in presence of 10 uM Zn2+ measured after 75 mins by scintillation proximity assay; type: functional

Motilin receptor (Homo sapiens), sequence (O43193 whole entry): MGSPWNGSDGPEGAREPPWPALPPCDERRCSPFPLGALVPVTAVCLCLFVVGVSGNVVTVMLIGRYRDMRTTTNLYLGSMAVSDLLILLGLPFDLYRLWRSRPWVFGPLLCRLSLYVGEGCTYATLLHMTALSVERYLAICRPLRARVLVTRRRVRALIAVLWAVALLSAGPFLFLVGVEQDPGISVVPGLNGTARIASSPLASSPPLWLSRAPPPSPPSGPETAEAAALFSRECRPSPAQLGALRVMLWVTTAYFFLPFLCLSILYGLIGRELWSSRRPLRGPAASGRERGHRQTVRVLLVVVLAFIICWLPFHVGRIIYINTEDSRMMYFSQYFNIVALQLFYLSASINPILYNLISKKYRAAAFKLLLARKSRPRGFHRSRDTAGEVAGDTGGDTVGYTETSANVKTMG

Activity [1]: inactive
Activity [2]: inactive
EC50 [3]: 5 nM
Activity [4]: Dose-dependent effect
Activity [5]: inactive
Activity [6]: inactive
EC50 [9]: 9 nM
EC50 [10]: 280 nM
Activity [11]: Dose-dependent effect
EC50 [12]: 17 nM
Papp A→B [14]: 25 ×10⁻⁶ cm/s
solubility kinetic at 10000 µM [15]: 65 µM (≈ 25.9 µg/mL)
Activity [16]: inactive
Compound: Cc1nn(-c2ncnc3nc[nH]c23)c2c1C(c1ccc(F)cc1Cl)CC(=O)N2 (stereo unspecified)
Activity [7]: inactive
Activity [8]: inactive
Activity [13]: 53%
